The target of assay [1] is Proto-oncogene tyrosine-protein kinase ROS (Homo sapiens) (UniProt P08922). In words: Inhibition of ROS at 10 uM by HotSpot assay.
The target of assay [2] is Proto-oncogene tyrosine-protein kinase receptor Ret (Homo sapiens) (UniProt P07949). In words: Inhibition of RET at 10 uM by HotSpot assay.
Assay [3] addresses Serine/threonine-protein kinase B-raf (Homo sapiens) (UniProt P15056). Nature of the assay: Inhibition of B-Raf at 10 uM by HotSpot assay.
Assay [4] addresses Macrophage-stimulating protein receptor (Homo sapiens) (UniProt Q04912). In words: Inhibition of RON at 10 uM by HotSpot assay.
Assay [5] concerns the target Rho-associated protein kinase 1 (Homo sapiens) (UniProt Q13464). In words: Inhibition of ROCK1 at 10 uM by HotSpot assay.
In assay [6] the target is Mitogen-activated protein kinase 1 (Homo sapiens) (UniProt P28482). Nature of the assay: Inhibition of MAPK1 at 10 uM by HotSpot assay.
Assay [7] deals with Inhibitor of nuclear factor kappa-B kinase subunit epsilon (Homo sapiens) (UniProt Q14164). In words: Inhibition of IKKepsilon at 10 uM by HotSpot assay.
Chain of Inhibitor of nuclear factor kappa-B kinase subunit epsilon (Homo sapiens) (Q14164 whole entry): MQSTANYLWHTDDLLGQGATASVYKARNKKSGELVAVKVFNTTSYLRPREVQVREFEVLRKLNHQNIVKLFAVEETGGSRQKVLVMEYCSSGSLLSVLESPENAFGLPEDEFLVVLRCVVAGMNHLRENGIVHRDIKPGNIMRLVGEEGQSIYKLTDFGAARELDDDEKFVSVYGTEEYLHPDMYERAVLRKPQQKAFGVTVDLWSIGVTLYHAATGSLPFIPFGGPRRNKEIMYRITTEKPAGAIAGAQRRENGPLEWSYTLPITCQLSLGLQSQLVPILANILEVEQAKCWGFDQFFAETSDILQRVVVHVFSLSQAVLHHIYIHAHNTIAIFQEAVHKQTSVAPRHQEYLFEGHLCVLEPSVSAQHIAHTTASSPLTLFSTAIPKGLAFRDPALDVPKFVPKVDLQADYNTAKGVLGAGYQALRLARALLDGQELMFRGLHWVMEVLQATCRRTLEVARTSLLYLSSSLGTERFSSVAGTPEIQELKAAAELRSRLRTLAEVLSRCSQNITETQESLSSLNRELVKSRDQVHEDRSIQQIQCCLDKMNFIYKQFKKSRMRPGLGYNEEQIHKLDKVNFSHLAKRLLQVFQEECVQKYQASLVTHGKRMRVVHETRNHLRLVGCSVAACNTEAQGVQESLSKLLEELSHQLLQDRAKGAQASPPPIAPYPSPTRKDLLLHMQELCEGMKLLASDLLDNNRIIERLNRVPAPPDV
In assay [8] the target is Tyrosine-protein kinase Yes (Homo sapiens) (UniProt P07947). In words: Inhibition of YES1 at 10 uM by HotSpot assay.
Chain of Tyrosine-protein kinase Yes (Homo sapiens) (P07947 2-543 limits assumed): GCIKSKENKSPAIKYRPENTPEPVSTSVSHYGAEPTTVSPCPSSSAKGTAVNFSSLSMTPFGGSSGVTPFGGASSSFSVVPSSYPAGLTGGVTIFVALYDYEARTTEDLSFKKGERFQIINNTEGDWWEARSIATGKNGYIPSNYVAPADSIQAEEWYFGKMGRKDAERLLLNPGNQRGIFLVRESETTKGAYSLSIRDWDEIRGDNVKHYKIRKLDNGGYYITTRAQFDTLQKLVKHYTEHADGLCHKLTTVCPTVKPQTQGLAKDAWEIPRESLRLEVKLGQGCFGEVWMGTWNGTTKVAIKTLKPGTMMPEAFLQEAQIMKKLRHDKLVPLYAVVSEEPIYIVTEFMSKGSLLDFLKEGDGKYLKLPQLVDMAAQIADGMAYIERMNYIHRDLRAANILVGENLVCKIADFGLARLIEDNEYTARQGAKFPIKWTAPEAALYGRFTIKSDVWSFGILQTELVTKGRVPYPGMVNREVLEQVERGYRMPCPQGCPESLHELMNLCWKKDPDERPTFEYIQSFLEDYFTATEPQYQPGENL
The target of assay [9] is Insulin receptor (Homo sapiens) (UniProt P06213). Nature of the assay: Inhibition of IR at 10 uM by HotSpot assay.
The target of assay [10] is Mitogen-activated protein kinase 14 (Homo sapiens) (UniProt Q16539). Nature of the assay: Inhibition of p38alpha at 10 uM by HotSpot assay.
The target in assay [11] is Cyclin-dependent kinase 2/cyclin E1 (Homo sapiens) (UniProt P24864+P24941). In words: Inhibition of CDK2/Cyclin E at 10 uM by HotSpot assay. Format: protein-complex assay.
Assay [12] addresses Insulin-like growth factor 1 receptor (Homo sapiens) (UniProt P08069). In words: Inhibition of IGF1R at 10 uM by HotSpot assay.
For assay [13], the target named is Serine/threonine-protein kinase PLK1 (Homo sapiens) (UniProt P53350). In words: Inhibition of PLK1 at 10 uM by HotSpot assay.
The target in assay [14] is Tyrosine-protein kinase Lck (Homo sapiens) (UniProt P06239). Nature of the assay: Inhibition of LCK at 10 uM by HotSpot assay.
Assay [15] deals with Mast/stem cell growth factor receptor Kit (Homo sapiens) (UniProt P10721). Nature of the assay: Inhibition of c-Kit at 10 uM by HotSpot assay.
Assay [16] deals with BDNF/NT-3 growth factors receptor (Homo sapiens) (UniProt Q16620). In words: Inhibition of NTRK2 at 10 uM by HotSpot assay.
Chain of BDNF/NT-3 growth factors receptor (Homo sapiens) (Q16620 32-822 limits assumed): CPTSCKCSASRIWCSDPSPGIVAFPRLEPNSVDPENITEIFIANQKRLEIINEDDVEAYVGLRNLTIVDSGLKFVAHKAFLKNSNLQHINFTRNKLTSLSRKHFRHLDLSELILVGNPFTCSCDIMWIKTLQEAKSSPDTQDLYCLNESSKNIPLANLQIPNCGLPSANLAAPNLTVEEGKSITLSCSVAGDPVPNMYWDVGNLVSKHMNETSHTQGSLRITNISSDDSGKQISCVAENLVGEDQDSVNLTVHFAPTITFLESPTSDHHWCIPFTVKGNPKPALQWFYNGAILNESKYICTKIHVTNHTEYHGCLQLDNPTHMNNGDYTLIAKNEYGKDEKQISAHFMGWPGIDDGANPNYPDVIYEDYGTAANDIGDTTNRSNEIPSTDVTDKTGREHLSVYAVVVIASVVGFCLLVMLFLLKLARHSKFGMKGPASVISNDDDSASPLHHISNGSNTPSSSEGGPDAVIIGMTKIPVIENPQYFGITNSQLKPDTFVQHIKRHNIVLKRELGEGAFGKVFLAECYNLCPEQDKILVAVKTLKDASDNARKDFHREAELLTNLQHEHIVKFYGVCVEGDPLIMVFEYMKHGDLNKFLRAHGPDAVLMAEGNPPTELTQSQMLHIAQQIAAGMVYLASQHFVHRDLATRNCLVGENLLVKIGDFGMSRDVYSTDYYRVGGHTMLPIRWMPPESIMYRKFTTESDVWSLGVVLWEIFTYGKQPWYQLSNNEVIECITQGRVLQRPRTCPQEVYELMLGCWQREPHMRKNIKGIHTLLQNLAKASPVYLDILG
Assay [17] concerns the target RAC-alpha serine/threonine-protein kinase (Homo sapiens) (UniProt P31749). In words: Inhibition of AKT1 at 10 uM by HotSpot assay.
A short description of assay [18]: Cytotoxicity against human RPMI8266 cells assessed as cell growth at 0.01 uM after 48 hrs by sulforhodamine B assay. The following applies: read-out: Activity. Format: functional.
The test system of assay [19] is RXF 393. In words: Cytotoxicity against human RXF393 cells assessed as cell growth at 100 nM after 48 hrs by sulforhodamine B assay. Format: functional. The following applies: RXF 393, 48 h, read-out: Activity. (Sulforhodamine B stains cellular protein and so reports cell mass.)
The test system of assay [20] is CCRF-CEM. In words: Cytotoxicity against human CCRF-CEM cells assessed as cell growth at 100 nM after 48 hrs by sulforhodamine B assay. As to conditions: read-out: Activity; call rule not given here. Format: functional.
Assay [21] concerns RXF 393. Nature of the assay: Cytotoxicity against human RXF393 cells assessed as cell growth at 0.001 uM after 48 hrs by sulforhodamine B assay. The following applies: RXF 393, 48 h, read-out: Activity. Format: functional.
Assay [22] relates to HCC 2998. Nature of the assay: Cytotoxicity against human HCC2998 cells assessed as cell growth at 0.001 uM after 48 hrs by sulforhodamine B assay. In kind it is functional. As to conditions: HCC 2998, 48 h, read-out: Activity.
The subject of a further assay is SK-MEL-28. In words: Growth inhibition of human SK-MEL-28 cells after 48 hrs by sulforhodamine B assay. The following applies: SK-MEL-28, 48 h. In kind it is functional. In a few lines:
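Adherent SK-MEL-28 cells, plated in RPMI 1640 with 5% FBS and 2 mM L-glutamine, get five 10-fold or ½log drug dilutions for 48 h at 37 °C. Cells are fixed with cold TCA (final 10%) for 60 min at 4 °C, stained with 0.4% SRB, solubilized in 10 mM Tris and read at 515 nm. IC50 is solved from [(Ti−Tz)/(C−Tz)]×100 = 50.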

The subject of assay [23] is CCRF-CEM. Nature of the assay: Cytotoxicity against human CCRF-CEM cells assessed as cell growth at 0.001 uM after 48 hrs by sulforhodamine B assay. Format: functional. The following applies: read-out: Activity.
The test system of assay [24] is HCC 2998. Nature of the assay: Cytotoxicity against human HCC2998 cells assessed as cell growth at 0.01 uM after 48 hrs by sulforhodamine B assay. Format: functional. The following applies: HCC 2998, 48 h, read-out: Activity.
Assay [25] can be described thus: Cytotoxicity against human […] cells assessed as cell growth at 10 uM after 48 hrs by sulforhodamine B assay. Format: functional. As to conditions: read-out: Activity.
The test system of a further assay is SR. In words: Cytotoxicity against human SR cells assessed as cell growth at 1 uM after 48 hrs by sulforhodamine B assay. The following applies: read-out: Activity. Format: functional.
The nature of assay [26]: Cytotoxicity against human RPMI8266 cells assessed as cell growth at 1 uM after 48 hrs by sulforhodamine B assay. Format: functional. As to conditions: read-out: Activity.
In assay [27] the test system is PC-3. Nature of the assay: Cytotoxicity against human PC3 cells assessed as cell growth at 0.001 uM after 48 hrs by sulforhodamine B assay. Format: functional. As to conditions: PC-3, 48 h, read-out: Activity.
The test system of another assay is NCI-H226. Nature of the assay: Cytotoxicity against human NCI-H226 cells assessed as cell growth at 1 uM after 48 hrs by sulforhodamine B assay. In kind it is functional. As to conditions: NCI-H226, 48 h, read-out: Activity.
In assay [28] the test system is HOP-92. In words: Cytotoxicity against human HOP92 cells assessed as cell growth at 0.001 uM after 48 hrs by sulforhodamine B assay. Format: functional. As to conditions: HOP-92, 48 h, read-out: Activity.
The test system of assay [29] is HOP-92. In words: Cytotoxicity against human HOP92 cells assessed as cell growth at 0.01 uM after 48 hrs by sulforhodamine B assay. As to conditions: HOP-92, 48 h, read-out: Activity. Format: functional.
Assay [30] has as its system MCF7. Nature of the assay: Cytotoxicity against human MCF7 cells assessed as cell growth at 1 uM after 48 hrs by sulforhodamine B assay. In kind it is functional. As to conditions: MCF7, 48 h, read-out: Activity.
In assay [31] the test system is MCF7. Nature of the assay: Cytotoxicity against human MCF7 cells assessed as cell growth at 0.01 uM after 48 hrs by sulforhodamine B assay. Format: functional. As to conditions: MCF7, 48 h, read-out: Activity.
Assay [32] concerns PC-3. In words: Growth inhibition of human PC3 cells after 48 hrs by sulforhodamine B assay. In kind it is functional, cell-based.
Assay [33] concerns MCF7. Nature of the assay: Cytotoxicity against human MCF7 cells assessed as cell growth at 0.001 uM after 48 hrs by sulforhodamine B assay. As to conditions: MCF7, 48 h, read-out: Activity. In kind it is functional.
Assay [34] in a line: Growth inhibition of human RPMI8266 cells after 48 hrs by sulforhodamine B assay. Format: functional. In a few lines: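 Cells grown in RPMI 1640 with 5% FBS and 2 mM L-glutamine, seeded at 5,000–40,000 cells/well according to doubling time. After 24 h, time-zero plates are TCA-fixed. Five concentrations (10-fold or ½log dilutions, DMSO stocks) are applied for 48 h at 37 °C, 5% CO₂. Cells are TCA-fixed, SRB-stained and read at 515 nm. IC₅₀ is taken from [(Ti−Tz)/(C−Tz)]×100 = 50.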

The mark [35] stands for this setting: read-out: LC50 (the source's name).

The structures appear in SMILES notation.

Chain of Macrophage-stimulating protein receptor (Homo sapiens) (Q04912 25-304 limits assumed): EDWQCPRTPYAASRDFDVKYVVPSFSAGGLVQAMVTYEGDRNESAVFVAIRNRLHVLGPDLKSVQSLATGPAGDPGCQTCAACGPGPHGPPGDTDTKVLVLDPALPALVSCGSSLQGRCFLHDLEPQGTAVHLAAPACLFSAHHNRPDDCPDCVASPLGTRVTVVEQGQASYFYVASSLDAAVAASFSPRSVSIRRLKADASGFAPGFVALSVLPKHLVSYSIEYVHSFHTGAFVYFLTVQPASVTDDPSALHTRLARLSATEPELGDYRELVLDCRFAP
Chain of Macrophage-stimulating protein receptor (Homo sapiens) (Q04912 310-1400 limits assumed): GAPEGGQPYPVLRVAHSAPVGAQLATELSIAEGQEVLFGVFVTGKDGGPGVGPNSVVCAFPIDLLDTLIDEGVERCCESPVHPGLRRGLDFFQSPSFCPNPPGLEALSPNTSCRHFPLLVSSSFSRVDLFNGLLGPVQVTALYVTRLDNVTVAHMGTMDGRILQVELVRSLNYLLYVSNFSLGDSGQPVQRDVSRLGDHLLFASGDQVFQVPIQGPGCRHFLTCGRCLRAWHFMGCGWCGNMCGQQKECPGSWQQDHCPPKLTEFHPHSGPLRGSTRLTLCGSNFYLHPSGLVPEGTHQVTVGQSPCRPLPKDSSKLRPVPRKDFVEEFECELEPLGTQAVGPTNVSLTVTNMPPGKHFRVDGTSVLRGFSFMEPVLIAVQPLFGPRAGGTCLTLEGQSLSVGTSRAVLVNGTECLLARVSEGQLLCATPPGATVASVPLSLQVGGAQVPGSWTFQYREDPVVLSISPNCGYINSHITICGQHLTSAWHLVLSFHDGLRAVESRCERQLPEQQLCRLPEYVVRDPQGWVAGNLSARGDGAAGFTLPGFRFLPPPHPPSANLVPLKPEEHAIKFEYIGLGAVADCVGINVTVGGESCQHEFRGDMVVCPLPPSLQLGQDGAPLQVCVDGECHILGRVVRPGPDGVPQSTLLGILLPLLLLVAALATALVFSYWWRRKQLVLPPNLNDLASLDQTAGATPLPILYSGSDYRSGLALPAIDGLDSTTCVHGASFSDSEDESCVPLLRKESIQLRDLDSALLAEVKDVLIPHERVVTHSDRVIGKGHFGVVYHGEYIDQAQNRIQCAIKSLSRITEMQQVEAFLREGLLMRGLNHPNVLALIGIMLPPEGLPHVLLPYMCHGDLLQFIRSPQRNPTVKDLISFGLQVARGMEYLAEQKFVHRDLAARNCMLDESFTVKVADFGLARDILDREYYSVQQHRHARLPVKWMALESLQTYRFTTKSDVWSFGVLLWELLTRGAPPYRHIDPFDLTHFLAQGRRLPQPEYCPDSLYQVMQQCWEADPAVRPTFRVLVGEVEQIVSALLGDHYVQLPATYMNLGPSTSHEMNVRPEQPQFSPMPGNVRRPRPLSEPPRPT
Chain of Insulin-like growth factor 1 receptor (Homo sapiens) (P08069 31-736 limits assumed): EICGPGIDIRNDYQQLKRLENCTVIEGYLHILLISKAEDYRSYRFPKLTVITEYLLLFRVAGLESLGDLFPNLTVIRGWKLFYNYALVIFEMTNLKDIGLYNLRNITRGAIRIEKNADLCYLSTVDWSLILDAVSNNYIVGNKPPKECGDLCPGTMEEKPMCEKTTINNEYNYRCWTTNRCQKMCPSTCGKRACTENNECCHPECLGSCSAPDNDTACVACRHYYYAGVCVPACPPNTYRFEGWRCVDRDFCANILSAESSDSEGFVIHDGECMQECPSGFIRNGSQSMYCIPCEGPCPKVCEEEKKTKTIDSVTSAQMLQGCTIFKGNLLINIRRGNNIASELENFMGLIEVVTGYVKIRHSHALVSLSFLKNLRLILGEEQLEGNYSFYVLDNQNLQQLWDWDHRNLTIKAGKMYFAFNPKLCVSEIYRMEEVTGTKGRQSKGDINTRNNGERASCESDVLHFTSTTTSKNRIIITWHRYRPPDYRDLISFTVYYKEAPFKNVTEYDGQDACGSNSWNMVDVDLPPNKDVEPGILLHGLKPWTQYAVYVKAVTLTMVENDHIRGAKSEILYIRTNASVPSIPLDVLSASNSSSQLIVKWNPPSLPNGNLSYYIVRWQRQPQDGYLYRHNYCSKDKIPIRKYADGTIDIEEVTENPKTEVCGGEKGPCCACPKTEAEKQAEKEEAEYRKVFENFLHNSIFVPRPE
Chain of Insulin-like growth factor 1 receptor (Homo sapiens) (P08069 741-1367 limits assumed): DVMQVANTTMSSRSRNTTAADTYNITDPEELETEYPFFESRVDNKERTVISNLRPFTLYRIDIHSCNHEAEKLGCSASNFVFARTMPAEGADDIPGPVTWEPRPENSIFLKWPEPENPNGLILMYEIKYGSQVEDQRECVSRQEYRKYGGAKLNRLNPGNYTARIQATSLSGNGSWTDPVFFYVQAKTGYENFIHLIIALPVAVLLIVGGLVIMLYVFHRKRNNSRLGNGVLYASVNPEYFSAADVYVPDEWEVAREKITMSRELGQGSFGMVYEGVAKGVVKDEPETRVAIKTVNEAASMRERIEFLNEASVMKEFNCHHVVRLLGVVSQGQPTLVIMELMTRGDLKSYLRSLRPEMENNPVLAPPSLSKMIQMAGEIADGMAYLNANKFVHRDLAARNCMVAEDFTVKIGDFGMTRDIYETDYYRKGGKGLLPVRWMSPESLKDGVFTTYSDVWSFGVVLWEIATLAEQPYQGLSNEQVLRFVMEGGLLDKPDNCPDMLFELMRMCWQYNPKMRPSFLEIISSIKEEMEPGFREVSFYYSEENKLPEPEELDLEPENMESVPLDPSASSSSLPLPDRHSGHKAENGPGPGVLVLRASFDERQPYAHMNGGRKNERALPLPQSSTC

The term inhibition denotes the percentage by which the read-out fell short of the control. `CC(=O)Nc1cccc(-c2ccc(-c3ccnc(NC(=O)Nc4cc(C(F)(F)F)cc(C(F)(F)F)c4)n3)cn2)c1.Cl`: the inhibition in assay [1], in assay [2], in assay [3], in assay [4], in assay [5] and in assay [6] was less than 50% throughout. For the same compound, the inhibition in assay [7], in [8], in assay [9], in [10], in assay [11] and in [12] was less than 50% throughout. The inhibition was less than 50% in [13]; 70% in assay [14]; less than 50% in assay [15]; less than 50% in [16]; less than 50% in assay [17].
By TGI is commonly meant the concentration giving total growth inhibition. Low readings indicate more potent growth arrest, high ones less potent growth arrest. By GI50 is commonly meant the concentration giving 50% growth inhibition. Low values mean more potent growth inhibition, high ones less potent growth inhibition. As for `CC(=O)c1ccccc1-c1ccc(-c2ccnc(NC(=O)Nc3cc(N4CCOCC4)cc(C(F)(F)F)c3)n2)cn1`, the growth at 0.01 µM worked out at 104% in assay [18], 113% with HCC 2998 [24], 102% with HOP-92 [29] and 101% in the assay with MCF7 [31]. Besides, the results for the growth at 0.1 µM with RXF 393 [19] and in the assay on CCRF-CEM [20] were 82% and 87%, respectively. Moreover, the growth at 0.001 µM was 101% with RXF 393 [21]; 110% in the assay on HCC 2998 [22]; 98% in the assay on CCRF-CEM [23]; 101% in the assay on PC-3 [27]; 88% in the assay on HOP-92 [28]; 94% in the assay on MCF7 [33]. In addition, the total growth inhibition concentration (TGI) (in the assay on SK-MEL-28; in assay [34]) was more than 100 µM each time. The CC50 (in the assay on SK-MEL-28 (setting [35]); in assay [34] (setting [35])) was more than 100 µM throughout. The growth at 10 µM in assay [25] was determined as 89%. The growth at 1 µM in the assay on SR amounted to 78%; in [26], 78%; in the assay with NCI-H226 it was 53%; in the assay on MCF7 [30], 90%. The concentration for 50% growth inhibition (GI50) with PC-3 [32] (Homo sapiens, PC-3, 48 h) is more than 100 µM; in assay [34], more than 100 µM. In the assay with PC-3 [32] (pc-3), the IC50 entry is reported as “Not Active”.
